Assay results as given in ChEMBL document CHEMBL4152289, “Novel 8-nitroquinolin-2(1H)-ones as NTR-bioactivated antikinetoplastid molecules: Synthesis, electrochemical and SAR study” (Eur J Med Chem, 2018).
pIC50: −log10 of the molar value.

Columns and labels:
[1] = tested on: Trypanosoma brucei brucei; test: Antitrypanosomal activity against trypomastigote stage of Trypanosoma brucei brucei AnTat 1.9 assessed as decrease in parasite viability after 69 hrs by Alamar Blue assay; format: functional, organism-based; details: AnTat 1.9, 69 h
[2] = biological target: Albumin (Homo sapiens, UniProt P02768); test: (§1) Binding affinity to human serum albumin assessed as fraction unbound after 4 hrs by LC-MS method; format: ADME; details: isolated protein, 4 h
[3] = biological target: T1, serum albumin (Homo sapiens, UniProt P02768); test: as §1; format: ADME; details: human serum albumin
[4] = tested on: Trypanosoma brucei brucei; test: Antitrypanosomal activity against wild type trypomastigote stage of Trypanosoma brucei brucei S427 assessed as parasite growth inhibition after 72 hrs by haemocytometer; format: functional, organism-based; details: S427, 72 h
[5] = biological target: T1, serum albumin; test: Binding affinity to human serum albumin after 4 hrs by LC-MS method; format: ADME; details: read-out: PB (converted)
[6] = Metabolic stability in CD1 mouse liver microsomes at 10 mins by LC-MS method; format: ADME, microsome
How it was run: (§2)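 Duplicate incubations with female CD-1 mouse microsomes at 37 °C in 50 mM phosphate pH 7.4 with MgCl2 5 mM, NADP 1 mM, G6PDH 0.4 U/mL and glucose-6-phosphate 5 mM. Samples at 0, 5, 10, 20, 30 and 40 min quenched with 4 vol acetonitrile containing internal standard, then LC-MS/MS.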

[7] = tested on: Leishmania donovani; test: Antileishmanial activity against wild type promastigote stage of Leishmania donovani LdBOB assessed as inhibition of parasite growth after 72 hrs by resazurin assay; format: functional, organism-based
How it was run: (§3)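 LdBOB promastigotes (from MHOM/SD/62/1S-CL2D) grown at 26 °C in modified M199. NTR1- and NTR2-overexpressing lines kept in nourseothricin 100 µg/mL. Triplicate 10 mL cultures seeded at 5 × 10⁴ parasites/mL and exposed to drug for 72 h. 50 µM resazurin added, fluorescence (ex 528/em 590 nm) read after 4 h. Background-corrected data fitted to two-parameter EC50 equation. Experiments were run at least twice; values are mean plus standard deviation.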

[8] = tested on: Salmonella typhimurium; test: Mutagenicity in Salmonella typhimurium TA100 at […] preincubated for 1 hr with S9 mix followed by addition of molten top agar and measured 48 hrs post dark incubation by Ames test; format: toxicity, organism-based; details: salmonella enterica subsp. enterica serovar typhimurium
[9] = tested on: Leishmania donovani; test: Antileishmanial activity against amastigote stage of Leishmania donovani MHOM/IN/00/DEVI infected in human THP1 cells assessed as inhibition of parasite infection after 120 hrs by Giemsa staining-based microscopic method; format: functional, organism-based; details: THP-1, 120 h
How it was run: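 THP-1 cells differentiated with PMA (50 ng/mL final), 48 h at 37 °C, 6% CO2, then infected 10:1 with promastigotes acid-primed 24 h at 27 °C in Schneider 20% FCS pH 5.4. After 24 h, compounds in DMSO (<0.5% v/v) added in duplicate for 120 h. Methanol fixation and Giemsa staining; ≥200 cells counted. IC50 is the concentration halving infected macrophages, nonlinear regression, mean of three independent experiments.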

[10] = tested on: Leishmania donovani; test: Antileishmanial activity against promastigote stage of Leishmania donovani LdBOB over-expressing NTR2 assessed as inhibition of parasite growth after 72 hrs by resazurin assay; format: functional, organism-based; how it was run: as §3
[11] = tested on: Salmonella typhimurium; test: Mutagenicity in Salmonella typhimurium TA97a at […] preincubated for 1 hr with S9 mix followed by addition of molten top agar and measured 48 hrs post dark incubation by Ames test; format: toxicity, organism-based; details: salmonella enterica subsp. enterica serovar typhimurium
[12] = tested on: Trypanosoma brucei brucei; test: Antitrypanosomal activity against trypomastigote stage of Trypanosoma brucei brucei S427 over-expressing NTR1 assessed as parasite growth inhibition after 72 hrs by haemocytometer; format: functional, organism-based; details: S427, 72 h
[13] = tested on: Leishmania infantum; test: microbe, parasite or virus in culture; format: functional, organism-based; details: MHOM/MA/67/ITMAP-263, 48 h
[14] = tested on: Leishmania donovani; test: Antileishmanial activity against promastigote stage of Leishmania donovani LdBOB over-expressing NTR1 assessed as inhibition of parasite growth after 72 hrs by resazurin assay; format: functional, organism-based; how it was run: as §3
[15] = Metabolic stability in CD1 mouse liver microsomes at 20 mins by LC-MS method; format: ADME, microsome; how it was run: as §2
[16] = Electrochemical behavior of the compound assessed as redox potential corrected toward normal hydrogen electrode at 10^-3 mol/L by cyclic voltammetry; details: 1000 µM
[17] = tested on: HepG2; test: Genotoxicity in human HepG2 cells at 1 to 40 uM after 2 to 72 hrs by comet assay; format: toxicity, cell-based; details: hepg2, 40 µM
How it was run: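 Alkaline comet assay in HepG2 cells exposed 2 or 72 h to 1, 10, 20 or 40 µM. Cells embedded in 0.7% low-melting agarose, lysed 18 h at 4 °C at pH 10, electrophoresed 24 min at 0.8 V/cm at pH >13, then SYBR Gold stained. % tail DNA is the median of 200 cells (50 per deposit, 4 deposits). 1 mM methylmethanesulfonate as positive control.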

[18] = tested on: Salmonella typhimurium; test: Mutagenicity in Salmonella typhimurium TA102 at […] preincubated for 1 hr with S9 mix followed by addition of molten top agar and measured 48 hrs post dark incubation by Ames test; format: toxicity, organism-based; details: salmonella enterica subsp. enterica serovar typhimurium
[19] = tested on: Leishmania donovani; test: Selectivity ratio of IC50 for wild type promastigote stage of Leishmania donovani LdBOB to IC50 for promastigote stage of Leishmania donovani LdBOB over-expressing NTR1; format: functional
[20] = Metabolic stability in CD1 mouse liver microsomes at 40 mins by LC-MS method; format: ADME, microsome; how it was run: as §2
[21] = Half life in CD1 mouse liver microsomes by LC-MS method; format: ADME, microsome; how it was run: as §2
[22] = Metabolic stability in CD1 mouse liver microsomes at 5 mins by LC-MS method; format: ADME, microsome; how it was run: as §2
[23] = Metabolic stability in CD1 mouse liver microsomes at 30 mins by LC-MS method; format: ADME, microsome; details: 0.5 h; how it was run: as §2
[24] = tested on: HepG2; test: Cytotoxicity against human HepG2 cells assessed as decrease in cell viability after 72 hrs by MTT assay; details: hepg2, 72 h
[25] = tested on: THP-1; test: Cytotoxicity against human THP1 cells assessed as decrease in cell viability after 72 hrs by MTT assay; format: cell-based; details: thp-1, 72 h
How it was run: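 PMA-differentiated THP-1 (50 ng/mL final), 10⁶ cells/mL in complete RPMI, 48 h. Compounds in DMSO (<0.5% v/v) for 72 h at 37 °C. MTT 0.5 mg/mL for 2 h, formazan dissolved in DMSO, A570 with 630 nm reference. Viability expressed as percent of untreated control; doxorubicin as positive control; 50% cytotoxic concentration from dose–response curve.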

[26] = tested on: Salmonella typhimurium; test: Mutagenicity in Salmonella typhimurium TA98 at […] preincubated for 1 hr with S9 mix followed by addition of molten top agar and measured 48 hrs post dark incubation by Ames test; format: toxicity, organism-based; details: salmonella enterica subsp. enterica serovar typhimurium

T1 sequence (P02768 whole entry): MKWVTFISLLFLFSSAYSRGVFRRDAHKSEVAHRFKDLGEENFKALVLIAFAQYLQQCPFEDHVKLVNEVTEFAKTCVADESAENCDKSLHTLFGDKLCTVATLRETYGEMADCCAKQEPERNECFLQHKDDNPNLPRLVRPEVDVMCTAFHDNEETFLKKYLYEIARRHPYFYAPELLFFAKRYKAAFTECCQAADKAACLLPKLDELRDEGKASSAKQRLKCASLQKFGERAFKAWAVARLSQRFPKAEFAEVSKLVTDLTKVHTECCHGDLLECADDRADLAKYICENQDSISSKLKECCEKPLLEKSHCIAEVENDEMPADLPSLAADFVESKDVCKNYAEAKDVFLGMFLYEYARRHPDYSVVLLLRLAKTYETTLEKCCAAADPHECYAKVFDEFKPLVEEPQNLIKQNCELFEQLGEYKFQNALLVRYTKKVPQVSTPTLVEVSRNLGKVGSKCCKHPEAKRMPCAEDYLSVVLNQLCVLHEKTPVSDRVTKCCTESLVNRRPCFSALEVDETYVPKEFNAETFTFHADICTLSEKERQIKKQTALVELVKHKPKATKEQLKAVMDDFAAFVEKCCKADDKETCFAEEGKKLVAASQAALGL
Chain of Albumin (P02768 whole entry): as above

SMILES: O=c1[nH]c2c([N+](=O)[O-])cccc2cc1Br
- pIC50 [1]: 5.72
- logFu [2]: -1.11
- fraction unbound at 4 h [3]: 0.078
- pIC50 [4]: 4.75
- fraction unbound at 4 h [5]: 0.078
- Stability [6]: 869 pmol/mL
- pIC50 [7]: 5.23
- Activity ([8]; 250 µM): Toxic
- Activity ([8]; 2500 µM): Toxic
- pIC50 [9]: 4.74
- pIC50 [10]: 5.34
- Activity ([11]; 250 µM): Toxic
- Activity ([11]; 2500 µM): Toxic
- pIC50 [12]: 5.41
- pIC50 [13]: 5.15
- pIC50 [14]: 6.33
- Stability [15]: 802 pmol/mL
- Activity [16]: -0.45 V
- Activity [17]: Non-Toxic
- Activity ([18]; 250 µM): Non-Toxic
- Activity ([18]; 2500 µM): Toxic
- Ratio IC50 [19]: 10
- Stability [20]: 772 pmol/mL
- t1/2 [21]: > 40 min
- Stability [22]: 861 pmol/mL
- Stability [23]: 780 pmol/mL
- CC50 [24]: 92 µM
- CC50 [25]: 72 µM
- Activity ([26]; 250 µM): Toxic
- Activity ([26]; 2500 µM): Toxic
